Data taken from the EternaBench riboswitch data.

Tested on: MS2 coat protein
Assay: apparent Kd, MS2 coat protein; higher = weaker binding; RNA-MaP array
In short: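 Apparent Kd is the median of per-cluster binding-curve fits for designed RNAs transcribed from sequenced DNA templates on an Illumina sequencing chip. The RNAs were incubated at room temperature with fluorescently labeled MS2 coat protein at 1.5 nM to 3 μM, with or without input ligand, and designs measured on fewer than 10 clusters were excluded.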

[1] = designed as: OFF switch for flavin mononucleotide, no ligand
[2] = ligand present: flavin mononucleotide, designed as: OFF switch for flavin mononucleotide
[3] = designed as: ON switch for theophylline, no ligand
[4] = ligand present: theophylline, designed as: ON switch for theophylline
[5] = designed as: ON switch for flavin mononucleotide, no ligand
[6] = ligand present: flavin mononucleotide, designed as: ON switch for flavin mononucleotide
[7] = designed as: OFF switch for theophylline, no ligand
[8] = ligand present: theophylline, designed as: OFF switch for theophylline
[9] = designed as: ON switch for tryptophan, no ligand
[10] = ligand present: tryptophan, designed as: ON switch for tryptophan
[11] = designed as: OFF switch for tryptophan, no ligand
[12] = ligand present: tryptophan, designed as: OFF switch for tryptophan

## GCAAUUCUUGAGAAGGUCGUAGUGCGCAGACCAAAAGCACAUGAGGAUCACCCAUGUGAUCAAACGAAGGAUAUCACAGUAGAA
[1]
  apparent Kd: 51.9 nM
[2]
  apparent Kd: 49.3 nM

## UUAGCACAUGAGGAUCACCCAUGUCUCGAUACCAGAUAAGUUCCGAUCCCUUGGCAGCGACAAGCUUGCAAACUGCGACUAUUCU
[3]
  apparent Kd: 24.7 nM
[4]
  apparent Kd: 25 nM

## GCUAUAUUUGAGAAGGGAGGAUGCUUCACAGAGCUUAGACCAGACAUGAGGAUCACCCAUGUGCCUCAGGAUAUCAAUAUCGAU
[5]
  apparent Kd: 27.3 nM
[6]
  apparent Kd: 8.5 nM

## AACGUACAUGAGGAUCACCCAUGUGAGGAUAUGCCUAAAGAGUUCUAAGCAUCCAAGGGCAGAAGGCACAUGAA
[1]
  apparent Kd: 99.1 nM
[2]
  apparent Kd: 140 nM

## GGAACGAUCACUUCUUUAUCUAAGGCGGAUACCAGUCCUCGGUUUGACCCUUGGCAGCCGACAACAUGAGGAUCACCCAUGUUCU
[7]
  apparent Kd: 15.6 nM
[8]
  apparent Kd: 20.4 nM

## GAAAUACAUGAGGAUCACCCAUGUCAGGAUAUCGGUGAGAAAGAGCAUCUCUGCGGCCCGAGAAGGGACACAGG
[1]
  apparent Kd: 64.5 nM
[2]
  apparent Kd: 51.8 nM

## GACAAAAUGGUAGGAUAUGCUUGGUCUUGAUCAGCAGAAGGACCACAUGAGGAUCACCCAUGUGCAGUGAUUCUGGGAGCUCGC
[1]
  apparent Kd: 55.2 nM
[2]
  apparent Kd: 93.3 nM

## CAUACGCCGCAGAAGGAGUCGAGUCCGUUUCAACUAGGAUAUGCCAGAACAUGAGGAUCACCCAUGUUGCGGGUGCAGCUCAAU
[1]
  apparent Kd: 37.8 nM
[2]
  apparent Kd: 38.9 nM

## GUCGCAUGAGGAUAUACAUGAGGAUCACCCAUGUAUCUACGCAUGGGAAGACACCAAUGUAGAAGGCAUCUCAA
[1]
  apparent Kd: 64.2 nM
[2]
  apparent Kd: 21.5 nM

## CCUGGACAUGAGGAUCACCCAUGUGAGGAUACCAGAUAUCCUGAUAUCCCUUGGCAGCCUCAUUACUUCGCAUUACCGAAACUUC
[3]
  apparent Kd: 103 nM
[4]
  apparent Kd: 249 nM

## AUCGGCGCACAGAAGGGACGAUCAAACUGCUGAUCACAUGAGGAUCACCCAUGUUGUUUGGAUAGUCAGGAUAUGUUGACCAUG
[1]
  apparent Kd: 17.6 nM
[2]
  apparent Kd: 16 nM

## CGUAAACAUGAGGAUCACCCAUGUGAUGAUACCAGCACGAUUAACUGCCCUUGGCAGCAUGUAUUGUACGACUUAUUGCCCAUCG
[3]
  apparent Kd: 14.8 nM
[4]
  apparent Kd: 16.8 nM

## AAGAACAUGAGGAUCACCCAUGUGAUCGUUCGAGGACCGGUACGGCCGCCACUCGGACCUGUGUCCAGGCACGGGCCGACGCGAC
[9]
  apparent Kd: 77.8 nM
[10]
  apparent Kd: 38.2 nM

## GAUAAAGCAGGAUAUACAUACCGGCCAUGACUAAAAGAAGGACAUGAGGAUCACCCAUGUAGAAGGGCUUAAAA
[1]
  apparent Kd: 15.7 nM
[2]
  apparent Kd: 30.5 nM

## CCAUGGAGGACUGAGGAUAUUCGCAUAAGCACAUGAGGAUCACCCAUGUCAGAAAUAAAUCUCUAGAAGAAGGCAGCGCUAAGACA
[5]
  apparent Kd: 12.9 nM
[6]
  apparent Kd: 13.2 nM

## CAUACAUAACAUGAGGAUCACCCAUGUGACUCACUCUGAAAGCAGGAUAUAUUCGGUAAGCUACGAUAGAAGGGCUAUGCGUAA
[1]
  apparent Kd: 42.2 nM
[2]
  apparent Kd: 31.3 nM

## AGCUCGUAGACAUGAGGAUCACCCAUGUAGAUCAAGAAAUUCAAGGAUAUUGGGAGUAAGCCGUGCAAGAAGGUGAGACUAGAU
[5]
  apparent Kd: 57 nM
[6]
  apparent Kd: 45.2 nM

## UCGAUGGUACCCGAUACCAGCAAUACAUCACAGACCUGAUACAUGAGGAUCACCCAUGUGUGCCCUUGGCAGCGGGUCCUGAAAA
[7]
  apparent Kd: 17.8 nM
[8]
  apparent Kd: 38.1 nM

## ACACCUCACGGAAUACAUGAGGAUCACCCAUGUUGGGAAGGAAGAAGGUUCCGUGUUGAUUGCUGAAAGGAUAUUCGUGACCCG
[1]
  apparent Kd: 190 nM
[2]
  apparent Kd: 153 nM

## GUAAACGCCACAGGAUAUUGGCAGAAUAAGGAGCAAGAAGGGUGGGAUAGAAUCACGUGAACAUGAGGAUCACCCAUGUGUGGA
[5]
  apparent Kd: 55.3 nM
[6]
  apparent Kd: 38 nM

## CUGCCACGAACGGCCGCCACUUACAUGAGGAUCACCCAUGUGCCUGCGCACAAAGAAUGUCAAGAAAGGACCGGGUUCAAAUAGU
[11]
  apparent Kd: 61.3 nM
[12]
  apparent Kd: 66.8 nM

## UAAGAAGUCCAGAAGGUAGCCCUACCGUACAGCUAAGGAUAUGGCUCACCGGUUUCAACAUGAGGAUCACCCAUGUCCUCCCGG
[5]
  apparent Kd: 55.9 nM
[6]
  apparent Kd: 36.3 nM

## UAACAUGAGGAUCACCCAUGUAACCAUCUCCAAGUCGGUAGGCAGGAUAUGUACAUAAUGGAAGAACAGAAGGGCCGGUCCGAG
[5]
  apparent Kd: 31.1 nM
[6]
  apparent Kd: 9.9 nM

## CCAUGAAGCGAGGAUAUUCUCACUGCCAAGUUGGAAGAAGGCGCUACAUGAGGAUCACCCAUGUAGUCAGUCCG
[1]
  apparent Kd: 5.07 nM
[2]
  apparent Kd: 5.32 nM

## UGUACCUGUAUCUGGUCCAUAGUAUAACCUCGAGGACCGGUACGGCCGCCACUCGUCGGACCACAUGAGGAUCACCCAUGUACCG
[11]
  apparent Kd: 11.6 nM
[12]
  apparent Kd: 12.7 nM

## UUUCAAGUAUCGGCCGCCACUCUAGUUGGUUGUUCAAUCCGAUUACAUGAGGAUCACCCAUGUCUGAGGACCGGGAUAAAGUAAU
[9]
  apparent Kd: 26.1 nM
[10]
  apparent Kd: 31.8 nM

## AAACUGAUCUUCAGGAGUCACUAUAUCUCCCGAGGACCGGUACGGCCGCCACUCGAACGUUUACAUGAGGAUCACCCAUGUGACU
[11]
  apparent Kd: 14.8 nM
[12]
  apparent Kd: 19.6 nM

## ACAGAACGAGGAUAUCCACUUUGAUACAUGAGGAUCACCCAUGUCCUGAAAGUGUUUCAGGGAGAAGGCGUACCUA
[1]
  apparent Kd: 18 nM

## UGAGAAGUAGGAUAUAAGUACACCUACAUGAGGAUCACCCAUGUACCUAACGUAGCCGAUUUAGAAGGACUGUCAA
[1]
  apparent Kd: 58.7 nM
[2]
  apparent Kd: 35.5 nM

## UAGCGACAUGAGGAUCACCCAUGUGAGGAUAUGAAGUCUAUAACACAAGCUAAUGAAGACAGAAGGCACAUGAG
[1]
  apparent Kd: 66.8 nM
[2]
  apparent Kd: 59.3 nM

## AAAGACGACCAGAAGGAGCCGCCACAUGAGGAUCACCCAUGUAUGCAAAGAUAACUGGGUUAACGCUAGGAUAUGGUGGAGAAA
[1]
  apparent Kd: 63.5 nM
[2]
  apparent Kd: 44.1 nM

## AGAUCCUAAGUAAGGAUAUACCUCGCACACAAGUCGUAGAAGGUACAUGAGGAUCACCCAUGUAGGAAAGUACU
[1]
  apparent Kd: 12.4 nM
[2]
  apparent Kd: 15.3 nM

## AUGUCACAUGAGGAUCACCCAUGUAUGGAUACCAGUUUAGUGAAUAACCCUUGGCAGCCAAGGAUGCGACAGAAAUCCGGAAAAC
[3]
  apparent Kd: 21.3 nM
[4]
  apparent Kd: 21.1 nM

## UGAGAACAUGUCUUUAAGUUUACCUCUGAUACCAGAUUGAAAGGCAUCCCUUGGCAGCAGCAUACAUGAGGAUCACCCAUGUCCU
[7]
  apparent Kd: 111 nM
[8]
  apparent Kd: 138 nM

## UGGGUCCGAUCAGGAUAUUAGCUACCGGAGUAUGACUGGUACUACAUGAGGAUCACCCAUGUUGCUAAGAAGGGAUGAACUGAA
[5]
  apparent Kd: 97.4 nM
[6]
  apparent Kd: 26.6 nM

## AAAUGAGCGCAUCCCUAACAUGAGGAUCACCCAUGUGCUACAGAGGAUAUCGUCACCAUAUCUCACGAGAAGGCUGGUAUAUUG
[1]
  apparent Kd: 9.25 nM
[2]
  apparent Kd: 11.4 nM

## CAAGGGAAUACAGGAUAUUGCUGGAGUUGGGCGAGACAUGAGGAUCACCCAUGUUAUGCUAUAGUCAAGAAGGGUAUCUCGAGG
[1]
  apparent Kd: 18.5 nM
[2]
  apparent Kd: 13 nM

## GGUCCAAUAGGAUAUACAUGAGGAUCACCCAUGUAAUGGAAGCUCGGGUUUUGGUACUGUAGAAGGAUUGGGAC
[1]
  apparent Kd: 25.8 nM
[2]
  apparent Kd: 40.9 nM

## UAGCGACAUGAGGAUCACCCAUGUCCCGGCUACUAAGGAUAUGCAGUGAUUGAAAGGAAGGCAGAAGGUAGUGCAG
[5]
  apparent Kd: 25.3 nM
[6]
  apparent Kd: 12.7 nM

## AACUGUAAUACAAGAACAUGAGGAUCACCCAUGUGUCGCGCAGAGGAUAUACUGGUUCGCUGUCCGUAGAAGGCUGAGCACAUG
[5]
  apparent Kd: 33.9 nM
[6]
  apparent Kd: 23.9 nM

## UAUAAGGAAGGAUAUAGGCUGCAAAACAUGAGGAUCACCCAUGUGAACCGACGACGCCAACUAGAAGGUCCCUAUG
[1]
  apparent Kd: 13.5 nM
[2]
  apparent Kd: 12.9 nM

## GCCUCGAACUCAGGAUAUCAGAGAGGUUGCCGCUGAGAAGGGAGACAUGAGGAUCACCCAUGUACAGUCAUGACCGUCGAGUUG
[5]
  apparent Kd: 65.8 nM
[6]
  apparent Kd: 84 nM

## CGGCUCAUAAUGGAUACCAGUCCAGCAUAGAAACCUUGACACAUGAGGAUCACCCAUGUUGACCCUUGGCAGCCAUUGAUCAUAC
[7]
  apparent Kd: 22.4 nM
[8]
  apparent Kd: 133 nM

## UGGGAUAGCCAGAAGGUGGAAGCAACAACUGUCCAAGGAUAUGGUUGUUAUAAGGCAUCACACAUGAGGAUCACCCAUGUUAAU
[5]
  apparent Kd: 83.2 nM
[6]
  apparent Kd: 35.2 nM

## AUAAAGGAAGGAUAUACAUGAGGAUCACCCAUGUUGAAAUACAGAAAAGGAGAAACAAGUAGAAGGACCGAUGU
[1]
  apparent Kd: 14.2 nM
[2]
  apparent Kd: 11.6 nM

## GAUAGGUGAGGAUAUGUGAGUGAUCACAUGAGGAUCACCCAUGUUGACUCAUGUUGGCUUACAGAAGGCACAGGAA
[1]
  apparent Kd: 137 nM
[2]
  apparent Kd: 97.2 nM

## CAUGUGUAAGGAUAUGCGUCGAUAUCAACUAACUAUAUGAUGCAGAAGGUACAUGAGGAUCACCCAUGUGAACU
[1]
  apparent Kd: 30.3 nM
[2]
  apparent Kd: 118 nM

## UGUAGACAUGAGGAUCACCCAUGUGCAACUGCAACAGGAUAUAGGGAGCGAUAGGAACGCCUAGAAGGGUUGAUCU
[5]
  apparent Kd: 28.2 nM
[6]
  apparent Kd: 24.6 nM

## CUCUACAUGAGGAUCACCCAUGUAUUAAUACAACUGGGUGCUAGAAGGUGCACUUAAGAAUAGGGCAAGGAUAUAGACCGUUCA
[1]
  apparent Kd: 158 nM
[2]
  apparent Kd: 77.4 nM

## GACGGGCCUAUUGAUACCAGACCUAGUGACAACAUGAGGAUCACCCAUGUGACGGCAAAAGUCCCUUGGCAGCAAGUAGAAAUAA
[3]
  apparent Kd: 12.6 nM
[4]
  apparent Kd: 12.3 nM

## ACGUUCGCGGUAUCCAACCGGUUGUACAAACGAGGACCGGUACGGCCGCCACUCGUGAUUGUACAUGAGGAUCACCCAUGUGGCA
[11]
  apparent Kd: 17.6 nM
[12]
  apparent Kd: 17.2 nM

## UGUGGGUCCGAAGAUACCAGCCAGCACAGCAUGUGUUUAAACAUGAGGAUCACCCAUGUCGGCCCUUGGCAGCUUGGUUUGGACG
[7]
  apparent Kd: 15.5 nM
[8]
  apparent Kd: 12.1 nM

## UCACAUGAGGAUCACCCAUGUAAAUCACACGACGGUGCUGUCAAGGAUAUGUUACGCUCAGGGCUACAGAAGGUGAUGGUCAAG
[5]
  apparent Kd: 52.7 nM
[6]
  apparent Kd: 25.2 nM

## UUCUUUGACGAGAAGGUCUCAACAUGAGGAUCACCCAUGUGAAUUAAUGGAACCAGGCCUGUUUAGAAGGAUAUCGCGGGAGUU
[1]
  apparent Kd: 10.9 nM
[2]
  apparent Kd: 13.8 nM
